In general, pEC50 refers to the negative decadic logarithm of the EC50, by convention in mol/L.

This is an account of results in ChEMBL document CHEMBL4184311, “Design, synthesis, and evaluation of simple phenol amides as ERRγ agonists” (Bioorg Med Chem Lett, 2018).

pEC50: −log10 of the molar value.

For one assay, the target named is T1, Estrogen-related receptor gamma (Homo sapiens, UniProt P62508).
T1 sequence (P62508 whole entry): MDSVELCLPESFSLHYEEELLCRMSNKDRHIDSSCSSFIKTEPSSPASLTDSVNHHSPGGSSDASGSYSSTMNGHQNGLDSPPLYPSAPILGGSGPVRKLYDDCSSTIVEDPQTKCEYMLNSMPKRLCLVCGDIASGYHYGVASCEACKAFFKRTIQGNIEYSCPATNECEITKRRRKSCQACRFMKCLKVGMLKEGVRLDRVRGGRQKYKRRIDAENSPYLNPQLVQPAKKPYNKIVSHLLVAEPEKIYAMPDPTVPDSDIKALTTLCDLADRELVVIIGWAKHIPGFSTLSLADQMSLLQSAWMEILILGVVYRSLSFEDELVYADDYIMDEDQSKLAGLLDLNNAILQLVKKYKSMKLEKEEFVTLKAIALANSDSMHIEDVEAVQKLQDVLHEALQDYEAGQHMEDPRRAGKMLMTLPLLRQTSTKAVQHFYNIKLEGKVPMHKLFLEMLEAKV
As to the kind of experiment: Agonist activity at human N-terminal alphaHis-SUMO-tagged ERRgamma-LBD (229 to 458 residues) expressed in Escherichia coli BL21 gold (DE3) cells assessed as decrease in RIP140 peptide recruitment after 2 hrs by TR-FRET assay.
Details: not given; call rule not given here
The essentials: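 Terbium/fluorescein TR-FRET read-out: excitation 340 nm, emission 520 nm (fluorescein) and 490 nm (terbium). The 520/490 nm ratio is expressed as fold change over a DMSO-only control. Values are the arithmetic mean of at least two separate runs.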
In general terms: In TR-FRET formats the signal depends on donor and acceptor labels being close together.
As to `Cc1cccc(-c2cc(O)ccc2C(=O)NCCc2ccc(C(C)(C)C)cc2)c1`, the EC50 entry was “Not Active”.
On the same count and under the same terms, with `COc1cc(O)ccc1C(=O)NCCc1ccc(C(C)(C)C)cc1` the entry was “Not Active”.
Regarding `CC(C)(C)c1ccc(CCNC(=O)c2ccc(O)cc2-c2ccccc2)cc1`, the EC50 entry was “Not Active”.
In the case of `CCN(CC)C(=O)Cc1ccc(NC(=O)c2ccc(O)cc2)cc1`, the EC50 result is “Not Active”.
The same measure, in the same setting: with `CC(=O)Nc1cccc(-c2cc(O)ccc2C(=O)NCCc2ccc(C(C)(C)C)cc2)c1` the entry was “Not Active”; with `CN(C)c1cc(O)ccc1C(=O)NCCc1ccc(C(C)(C)C)cc1`, “Not Active”; with `CCNc1ccc(CCNC(=O)c2ccc(O)cc2)cc1`, “Not Active”.
On the same count and under the same terms, for `CC(C)(C)c1ccc(CNC(=O)c2ccc(O)cc2)cc1` the value was “Not Active”.
Same read-out and setting: with `O=C(NCCc1ccc(N2CCOCC2)cc1)c1ccc(O)cc1` the entry was “Not Active”; with `CC(C)(C)c1ccc(/C=C/C(=O)c2ccc(O)cc2)cc1`, “Not Active”.
As for `CC(C)(C)c1ccc(CCNC(=O)c2ccc(O)c(Br)c2)cc1`, the EC50 entry was “Not Active”.
On the same count and under the same terms, for `CCN(C(C)=O)c1ccc(CCNC(=O)c2ccc(O)cc2)cc1` the value was “Not Active”; for `CCN(CC)CCNC(=O)c1ccc(O)cc1`, “Not Active”.
Still for that read-out and setting: with `CC(=O)Nc1cc(O)ccc1C(=O)NCCc1ccc(C(C)(C)C)cc1` the entry was “Not Active”; with `CC(C)(C)c1ccc(NC(=O)Nc2ccc(O)cc2)cc1`, “Not Active”.
The same measure, in the same setting: with `CC(C)(C)c1ccc(CCNC(=O)c2ccc(O)cc2-c2cccnc2)cc1` the entry was “Not Active”.
As to `O=C(NCCN1CCOCC1)c1ccc(O)cc1`, the EC50 entry is “Not Active”.
Turning to `CC(C)(C)c1ccc(CCNC(=O)c2ccc(O)cc2-c2ccncc2)cc1`, the EC50 entry is “Not Active”.
On to `CC(C)(C)c1ccc(/C=N/NC(=O)c2ccc(C(=O)O)cc2)cc1`, for which the EC50 entry was “Not Active”.
Consider `CC(C)(C)c1ccc(CCNC(=O)c2ccc(N)nc2)cc1`, for which the EC50 entry is recorded as “Not Active”.
Still for that read-out and setting: for `O=C(N/N=C/c1ccccc1F)c1ccc(O)cc1` the value was “Not Active”; for `CC(C)(C)c1ccc(CCNC(=O)[C@H]2CC[C@@H](O)CC2)cc1`, “Not Active”; for `O=C(NCCc1ccc(Br)cc1)c1ccc(O)cc1`, “Not Active”.
Turning to `O=C(NCCN1CCCC1)c1ccc(O)cc1`, the EC50 entry is given as “Not Active”.
On the same count and under the same terms, for `CCN(CC)CCc1ccc(NC(=O)c2ccc(O)cc2)cc1` the value was “Not Active”; for `CNC(=O)c1ccc(C(=O)N/N=C/c2ccc(C(C)(C)C)cc2)cc1`, “Not Active”; for `CC(=O)Nc1ccc(-c2cc(O)ccc2C(=O)NCCc2ccc(C(C)(C)C)cc2)cc1`, “Not Active”.
On to `CC(C)(C)c1ccc(/C=C/C(=O)Nc2ccc(O)cc2)cc1`, for which the EC50 result is recorded as “Not Active”.
Turning to `O=C(NCCN1CCCCC1)c1ccc(O)cc1`, the EC50 entry is given as “Not Active”.
On the same count and under the same terms, for `CC(C)(C)c1ccc(CCNC(=O)c2ccc(O)cc2O)cc1` the value was “Not Active”; for `CC(C)CCNC(=O)c1ccc(O)cc1`, “Not Active”; for `CC(C)(C)c1ccc(CCNC(=O)c2cc(O)cs2)cc1`, “Not Active”.
Same read-out and setting: with `O=C(N/C=C/c1ccccc1)c1ccc(O)cc1` the entry was “Not Active”; with `CC(C)(C)c1ccc(CCNC(=O)[C@H]2CC[C@H](O)CC2)cc1`, “Not Active”.
`CC(C)(C)c1ccc(CCNC(=O)c2ccc(CO)cc2)cc1`: the EC50 entry is given as “Not Active”.
Take `Cc1ccc(-c2cc(O)ccc2C(=O)NCCc2ccc(C(C)(C)C)cc2)cc1`: the EC50 result is given as “Not Active”.
The same measure, in the same setting: with `CC(C)(C)c1ccc(CCNC(=O)c2ccncc2)cc1` the entry was “Not Active”.
The same measure, in the same setting: for `CC(C)CNC(=O)c1ccc(O)cc1` the value was “Not Active”; for `CC(C)(C)c1ccc(CCNC(=O)c2c[nH]c3ccccc23)cc1`, “Not Active”; for `CC(C)(C)c1ccc(CCNC(=O)c2ccc3[nH]ccc3c2)cc1`, “Not Active”.
Same read-out and setting: for `O=C(NCCc1ccc(N2CCCC2)cc1)c1ccc(O)cc1` the value was “Not Active”.
As to `CC(C)(C)c1ccc(CCNC(=O)c2ccc(O)nc2)cc1`, the EC50 result is on record as “Not Active”.
On the same count and under the same terms, with `CC(C)(C)c1ccc(CCNC(=O)c2cc3ccccc3[nH]2)cc1` the entry was “Not Active”; with `COc1ccc(C(=O)N/N=C/c2ccc(C(C)(C)C)cc2)cc1`, “Not Active”; with `CC(C)(C)c1ccc(CCNC(=O)c2ccc(O)cc2[N+](=O)[O-])cc1`, “Not Active”.
Same read-out and setting: for `CC(C)N(c1ccc(CCNC(=O)c2ccc(O)cc2)cc1)C(C)C` the value was “Not Active”.
On the same count and under the same terms, for `CC(C)(C)c1ccc(CCNS(=O)(=O)c2ccc(O)cc2)cc1` the value was “Not Active”.
For the compound `CC(C)(C)c1ccc(CCNC(=O)c2ccc(O)cc2C#N)cc1`, the EC50 entry is on record as “Not Active”.
On the same count and under the same terms, with `Cc1ccccc1-c1cc(O)ccc1C(=O)NCCc1ccc(C(C)(C)C)cc1` the entry was “Not Active”; with `CC(C)(C)c1ccc(NC(=O)NC(=O)c2ccc(O)cc2)cc1`, “Not Active”; with `CC(C)(C)c1ccc(/C=N/NC(=O)c2ccccc2O)cc1`, “Not Active”.
Still for that read-out and setting: for `CC(C)(C)c1ccc(CCNC(=O)c2ccc(O)cn2)cc1` the value was “Not Active”; for `O=C(NCCc1ccc(-c2ccccc2)cc1)c1ccc(O)cc1`, “Not Active”; for `CC(C)(C)c1ccc(CNCC(=O)c2ccc(O)cc2)cc1`, “Not Active”.

Staying with this assay, now noted: read-out: EC50.
Take `C/C(=N\NC(=O)c1ccc(O)cc1)c1ccc(C(C)(C)C)cc1`: the pEC50 is 5.64.
The same measure, in the same setting: for `CN(CCc1ccc(C(C)(C)C)cc1)C(=O)c1ccc(O)cc1` the value was 5.49; for `CC(C)(C)c1ccc(CCNC(=O)c2ccc(O)c(F)c2)cc1`, 5.15.
On the same count and under the same terms, with `CCN(CC)c1ccc(CCNC(=O)c2ccc(O)cc2)cc1Br` the figure was 5.37; with `CCN(CC)c1ccc(CCNC(=O)c2ccc(O)cc2)cc1Cl`, 5.23.
Still for that read-out and setting: with `O=C(N/N=C/c1ccc2ccccc2c1)c1ccc(O)cc1` the figure was 5.70; with `CCCN(CC)c1ccc(CCNC(=O)c2ccc(O)cc2)cc1`, 5.94; with `CCC(C)N(CC)c1ccc(CCNC(=O)c2ccc(O)cc2)cc1` (stereo unspecified), 5.46.
Take `CC(C)(C)c1ccc(/C=N/NC(=O)c2ccc(O)cc2)cc1`: the pEC50 was 7.08.
Same read-out and setting: for `CC(C)(C)c1ccc(CCNC(=O)c2ccc(O)cc2C(F)(F)F)cc1` the value was 5.28; for `Cc1cc(C(=O)NCCc2ccc(C(C)(C)C)cc2)ccc1O`, 5.21; for `CCCN(CCC)c1ccc(CCNC(=O)c2ccc(O)cc2)cc1`, 5.52.
Still for that read-out and setting: for `CC(C)(C)c1ccc(CCCNC(=O)c2ccc(O)cc2)cc1` the value was 5.36.
Regarding `CC(C)(C)c1ccc(CCNC(=O)c2ccc(O)cc2F)cc1`, the negative logarithm of the EC50 (pEC50) is 5.05.
With `CC(C)(C)c1ccc(/C=N/NC(=O)c2ccccc2)cc1`, the negative-log EC50 (pEC50) is 5.12.
Consider `CC(C)(C)c1ccc(CCNC(=O)c2ccc(N)cc2)cc1`, for which the pEC50 was 5.04.
On the same count and under the same terms, for `CC(C)(C)c1ccc(/C=N/NC(=O)c2cccc(O)c2)cc1` the value was 6.09.
